Here are results for 17 compounds from the M2OR odorant receptor database.

Common to all, as to details: stereoisomer not certain
The target in one assay is T1, UniProt Q7TRW1.
T1 sequence (whole entry): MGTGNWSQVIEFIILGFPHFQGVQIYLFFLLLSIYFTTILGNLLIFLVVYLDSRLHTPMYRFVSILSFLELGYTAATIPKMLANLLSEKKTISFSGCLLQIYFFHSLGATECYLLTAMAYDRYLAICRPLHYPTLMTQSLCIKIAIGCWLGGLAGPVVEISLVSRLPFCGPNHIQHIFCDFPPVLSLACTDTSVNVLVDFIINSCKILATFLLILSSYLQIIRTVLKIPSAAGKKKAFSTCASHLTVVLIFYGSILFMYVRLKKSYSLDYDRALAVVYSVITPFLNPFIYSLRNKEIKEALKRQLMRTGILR
Summed up:
(§1)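 Each entry records the cell line, G-protein, co-transfected protein and tags used. Methods varied with the source, often transient luciferase assays in mammalian cell lines. A receptor–molecule pair is called responsive (active) if the original authors judged its signal statistically different from baseline and non-responsive (inactive) otherwise.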

A further assay deals with T2, UniProt Q7TRX0.
T2 sequence (whole entry): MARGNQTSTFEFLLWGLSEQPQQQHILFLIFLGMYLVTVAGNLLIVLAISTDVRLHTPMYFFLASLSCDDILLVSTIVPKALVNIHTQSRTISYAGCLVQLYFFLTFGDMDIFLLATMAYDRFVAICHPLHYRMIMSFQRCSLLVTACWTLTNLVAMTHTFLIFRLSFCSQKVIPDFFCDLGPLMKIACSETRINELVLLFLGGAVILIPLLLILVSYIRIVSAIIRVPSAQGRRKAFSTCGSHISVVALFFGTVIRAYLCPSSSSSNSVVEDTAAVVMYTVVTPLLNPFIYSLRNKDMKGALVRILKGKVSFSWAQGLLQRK
Summed up: as §1

The target of another assay is T3, UniProt Q8VEU7.
T3 sequence (whole entry): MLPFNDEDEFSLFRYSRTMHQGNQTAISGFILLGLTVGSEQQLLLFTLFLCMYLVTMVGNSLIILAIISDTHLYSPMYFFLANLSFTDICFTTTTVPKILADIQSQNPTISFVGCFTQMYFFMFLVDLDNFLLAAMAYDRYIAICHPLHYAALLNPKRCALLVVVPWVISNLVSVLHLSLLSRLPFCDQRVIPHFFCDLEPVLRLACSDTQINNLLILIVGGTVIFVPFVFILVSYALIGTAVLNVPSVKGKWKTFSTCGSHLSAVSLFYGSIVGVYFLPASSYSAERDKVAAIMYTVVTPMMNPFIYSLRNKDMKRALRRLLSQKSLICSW
In outline: as §1

For another assay, the target named is T4, UniProt Q8VF05.
T4 sequence (whole entry): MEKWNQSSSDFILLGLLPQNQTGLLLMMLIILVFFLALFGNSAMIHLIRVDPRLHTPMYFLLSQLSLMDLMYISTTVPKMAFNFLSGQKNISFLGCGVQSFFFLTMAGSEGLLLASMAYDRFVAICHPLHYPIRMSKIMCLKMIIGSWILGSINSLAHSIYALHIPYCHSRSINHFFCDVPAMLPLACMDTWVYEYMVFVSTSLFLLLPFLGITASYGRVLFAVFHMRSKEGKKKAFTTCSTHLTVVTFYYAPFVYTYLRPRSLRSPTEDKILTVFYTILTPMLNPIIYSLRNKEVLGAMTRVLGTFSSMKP
In outline:
as §1

The target of another assay is T5, UniProt Q8VF24.
T5 sequence (whole entry): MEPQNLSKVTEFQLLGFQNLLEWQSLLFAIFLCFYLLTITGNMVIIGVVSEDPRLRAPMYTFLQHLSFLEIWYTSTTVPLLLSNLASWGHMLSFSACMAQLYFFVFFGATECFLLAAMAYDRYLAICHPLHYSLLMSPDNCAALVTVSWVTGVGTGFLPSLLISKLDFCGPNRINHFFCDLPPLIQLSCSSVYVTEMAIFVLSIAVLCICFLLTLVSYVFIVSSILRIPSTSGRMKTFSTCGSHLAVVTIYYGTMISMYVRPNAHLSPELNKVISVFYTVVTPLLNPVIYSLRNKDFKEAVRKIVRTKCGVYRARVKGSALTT
In outline:
as §1

In another assay the target is T6, UniProt Q8VF43.
T6 sequence (whole entry): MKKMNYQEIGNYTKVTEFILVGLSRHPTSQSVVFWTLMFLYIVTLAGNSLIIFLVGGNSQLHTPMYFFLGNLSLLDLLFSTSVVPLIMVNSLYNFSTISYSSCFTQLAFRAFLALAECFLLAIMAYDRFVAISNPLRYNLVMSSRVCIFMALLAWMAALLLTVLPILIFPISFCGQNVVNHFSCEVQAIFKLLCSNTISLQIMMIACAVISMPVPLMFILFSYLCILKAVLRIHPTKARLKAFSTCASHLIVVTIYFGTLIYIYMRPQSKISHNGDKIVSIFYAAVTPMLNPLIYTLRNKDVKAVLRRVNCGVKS
In outline:
as §1

A further assay deals with T7, UniProt Q8VF44.
T7 sequence (whole entry): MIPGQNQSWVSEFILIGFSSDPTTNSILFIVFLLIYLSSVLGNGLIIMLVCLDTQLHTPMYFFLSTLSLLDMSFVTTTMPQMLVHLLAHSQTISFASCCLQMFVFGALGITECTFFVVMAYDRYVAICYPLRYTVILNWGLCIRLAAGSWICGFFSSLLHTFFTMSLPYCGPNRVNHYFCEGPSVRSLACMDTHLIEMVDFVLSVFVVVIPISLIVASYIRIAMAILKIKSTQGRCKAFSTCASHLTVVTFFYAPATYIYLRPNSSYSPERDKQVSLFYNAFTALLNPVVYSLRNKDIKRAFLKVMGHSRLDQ
Summed up:
as §1

The target of the next assay is UniProt Q7TRN9. In outline:
as §1

Another assay addresses UniProt Q7TRR8. In outline: as §1
In another assay the target is UniProt Q8VF06. In outline: as §1
Chain of UniProt Q8VF06 (Q8VF06 as listed by the source): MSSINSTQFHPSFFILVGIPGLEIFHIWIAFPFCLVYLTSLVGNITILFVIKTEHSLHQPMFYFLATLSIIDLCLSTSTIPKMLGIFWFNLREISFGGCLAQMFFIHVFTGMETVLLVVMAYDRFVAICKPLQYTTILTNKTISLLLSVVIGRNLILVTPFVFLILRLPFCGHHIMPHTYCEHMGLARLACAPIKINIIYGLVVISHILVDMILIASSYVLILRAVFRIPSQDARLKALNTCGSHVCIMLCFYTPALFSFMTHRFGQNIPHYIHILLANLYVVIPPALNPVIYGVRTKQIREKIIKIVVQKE

Chain of UniProt Q7TRR8 (Q7TRR8 as listed by the source): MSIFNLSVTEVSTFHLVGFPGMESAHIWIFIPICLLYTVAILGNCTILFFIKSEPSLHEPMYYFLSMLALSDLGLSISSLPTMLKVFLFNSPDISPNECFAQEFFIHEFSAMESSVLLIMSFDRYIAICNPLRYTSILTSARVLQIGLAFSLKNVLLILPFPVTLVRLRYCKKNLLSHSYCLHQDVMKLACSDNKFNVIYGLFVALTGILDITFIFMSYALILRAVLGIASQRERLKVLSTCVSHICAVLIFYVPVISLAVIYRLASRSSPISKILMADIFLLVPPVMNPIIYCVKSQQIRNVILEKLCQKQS
Chain of UniProt Q7TRN9 (Q7TRN9 as listed by the source): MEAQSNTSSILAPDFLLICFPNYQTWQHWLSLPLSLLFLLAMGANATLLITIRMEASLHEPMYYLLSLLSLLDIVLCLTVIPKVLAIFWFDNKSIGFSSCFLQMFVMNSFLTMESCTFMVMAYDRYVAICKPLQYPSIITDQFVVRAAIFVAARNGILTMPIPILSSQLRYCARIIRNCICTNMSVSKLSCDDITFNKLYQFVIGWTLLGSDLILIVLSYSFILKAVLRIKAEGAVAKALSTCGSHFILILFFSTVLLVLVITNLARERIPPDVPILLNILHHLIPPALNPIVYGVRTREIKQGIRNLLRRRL

Consider `C=CCOC(=O)Cc1ccccc1`, for which the “odorant receptor agonist call” value with UniProt Q7TRW1, in the assay with UniProt Q7TRX0, in the assay with UniProt Q8VEU7, with UniProt Q8VF24, with UniProt Q8VF43 and with UniProt Q8VF44 was “inactive” each time. Also, the “odorant receptor agonist call” value with UniProt Q8VF05 is “active”.
`CCCCC(Br)C(=O)O` (stereo unspecified): the “odorant receptor agonist call” value with UniProt Q7TRX0 and with UniProt Q8VF43 was “inactive” in each case.
For the compound `C=C(C)C1CC=C(C=O)CC1` (stereo unspecified), the “odorant receptor agonist call” value in the assay with UniProt Q7TRX0 and in the assay with UniProt Q8VF43 was “inactive” each time.
With `O=Cc1ccccc1`, the “odorant receptor agonist call” value with UniProt Q7TRX0 and in the assay with UniProt Q8VF43 was “inactive” each time.
With `Oc1ccccc1Br`, the “odorant receptor agonist call” value with UniProt Q7TRX0 and with UniProt Q8VF43 was “inactive” throughout.
Consider `CCC1CCC(=O)O1` (stereo unspecified), for which the “odorant receptor agonist call” value with UniProt Q7TRW1, in the assay with UniProt Q8VEU7, with UniProt Q8VF24 and with UniProt Q8VF44 was “inactive” each time. Besides, the “odorant receptor agonist call” value with UniProt Q8VF05 was “active”.
With `O=c1cc(O)c2ccccc2o1`, the “odorant receptor agonist call” value with UniProt Q7TRW1, with UniProt Q7TRX0, with UniProt Q8VEU7, with UniProt Q8VF05, with UniProt Q8VF24 and in the assay with UniProt Q8VF43 was “inactive” each time. In addition, the “odorant receptor agonist call” value with UniProt Q8VF44 is “inactive”.
With `O=Cc1ccc2c(c1)OCO2`, the “odorant receptor agonist call” value in the assay with UniProt Q7TRX0 and with UniProt Q8VF43 was “inactive” each time.
On to `CCCCCCC(Br)C(=O)O` (stereo unspecified), for which the “odorant receptor agonist call” value in the assay with UniProt Q7TRX0 and with UniProt Q8VF43 was “inactive” throughout.
As to `OCc1ccc2c(c1)OCO2`, the “odorant receptor agonist call” value with UniProt Q7TRX0 and with UniProt Q8VF43 was “inactive” each time.
Regarding `C=CCc1ccccc1`, the “odorant receptor agonist call” value with UniProt Q7TRW1 is “active”. Moreover, the “odorant receptor agonist call” value with UniProt Q8VEU7, with UniProt Q8VF05, with UniProt Q8VF24 and in the assay with UniProt Q8VF44 was “inactive” throughout.
As for `O=CC=Cc1ccccc1`, the “odorant receptor agonist call” value with UniProt Q7TRX0 and with UniProt Q8VF43 was “inactive” each time.
On to `O=C(O)CCCCCCCBr`, for which the “odorant receptor agonist call” value with UniProt Q7TRN9 is “active”. Moreover, the “odorant receptor agonist call” value with UniProt Q7TRR8 and with UniProt Q8VF06 was “inactive” each time.
Turning to `CSSC`, the “odorant receptor agonist call” value with UniProt Q7TRX0 and in the assay with UniProt Q8VF43 was “inactive” in each case.
As to `CC(C=O)Cc1ccc2c(c1)OCO2` (stereo unspecified), the “odorant receptor agonist call” value with UniProt Q7TRX0 and in the assay with UniProt Q8VF43 was “inactive” throughout.
Turning to `Cc1ccc(OC(=O)Cc2ccccc2)cc1`, the “odorant receptor agonist call” value in the assay with UniProt Q7TRX0 and with UniProt Q8VF43 was “inactive” in each case.
With `COc1ccc(C=O)cc1`, the “odorant receptor agonist call” value with UniProt Q7TRX0 and in the assay with UniProt Q8VF43 was “inactive” each time.
